TMEM16A act – activators or potentiators of mouse TMEM16A chloride channel | Q8BHY3 | HEK293 TMEM16A/YFP-H148Q/I152L, iodide quench fluorescence; hits give low values | B-score at 10 µM | 0.3% of 340,000 active;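 active means fluorescence-ratio B-score plate-corrected deviation score at least 3 library SD below zero, with starting fluorescence score within 5 deviations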;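 further: channel opened by trigger with iodide after compound preincubation; score built on the fluorescence ratio of max minus min over baseline; more negative score means more quench and so TMEM16A activation or potentiation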
MT1-MMP act inh – inhibitors of human MT1-MMP activation. HT1080 RFP-PRO-GFP cells, GFP/RFP ratio fluorescence, overnight; percent of plate control window, DMSO zero. 0.061% of 360,000 active. P50281. GFP/RFP ratio change, % at 20 µM;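 active means GFP/RFP ratio change of at least 30% with cell ATP level not reduced by more than half and red fluorescence within 50% of control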
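system = RFP-PRO-GFP reporter HT1080 cells | dosing = 20 µM single dose, 1% DMSO | timing = overnight cell settling, then overnight compound exposure, 37 °C, 5% CO2 | read-out basis = GFP/RFP fluorescence ratio | controls = DMSO and RFP-L50D-GFP cell wells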
DAGLB inh – diacylglycerol lipase beta (human) inhibition | Q8NCG7 | HEK293T DAGLB membrane lysate, EnzChek fluorogenic substrate | inhibition, % at 5.17 µM | 0.059% of 340,000 active | AID 504411; in the data active means inhibition above about 34%
ANO1 block – mouse TMEM16A channel inhibition, primary screen; Q8BHY3; 1.2% of 310,000 active; normalized B-score (activity score, 25-100; higher = stronger inhibition) at 10 µM; HEK293 TMEM16A/YFP iodide influx fluorescence, ionomycin;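 active means ratio plate-corrected score three or more library SD toward inhibition, starting fluorescence score within five deviations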;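 further: score derived from kinetic fluorescence span divided by baseline fluorescence per well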
TMEM16A reconf – TMEM16A (mouse) chloride channel inhibition, re-confirmation | shares compounds with ANO1 block | inhibition, % at 10 µM | 39% of 2,300 active | HEK293 TMEM16A/YFP-H148Q, iodide quench fluorescence; ionomycin added to raise cell calcium | AID 652189;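 active means mean duplicate percent inhibition, scaled so buffer wells are 0 and the reference blocker 100, over three buffer SD above buffer mean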
HEK293 Ca mobil – counter-screen for TMEM16A inhibitors: effect on calcium mobilization; 2% of 2,300 active; TMEM16A/YFP HEK293, Fluo4 calcium mobilization; AID 652231; shares compounds with ANO1 block; calcium response (% of ionomycin), % at 10 µM;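 active means duplicate-averaged calcium signal over 20% of the ionomycin maximum, relative to buffer baseline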;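 further: each well's signal is peak minus trough fluorescence divided by its pre-addition baseline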
YFP-HEK293 quench – acts in parental YFP-HEK293 cells lacking TMEM16A, counter-screen; YFP ratio F(max-min)/F0 at 10 µM; AID 652233; shares compounds with ANO1 block; 2,300 tested, under 10 active; iodide YFP quench, ionomycin;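 active means yellow fluorescent protein signal ratio exceeding the buffer control mean by over 5 SD of those controls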;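 further: ratio is mean of duplicate wells from kinetic YFP trace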
ClC-1 rat inh – rat ClC-1 inhibition, TMEM16A specificity screen | shares compounds with ANO1 block | CHO ClC-1-YFP, iodide influx fluorescence quench; iodide control reads 0, buffer control 100 | ratio percent, % at 10 µM | 2,300 tested, under 10 active;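 active means duplicate-mean ratio percent above the mean of iodide-only control wells, which defines zero, plus 5 of their SD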;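 further: higher percent means stronger block of ClC-1 iodide influx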
Target sequence (P35524 whole entry, looked up): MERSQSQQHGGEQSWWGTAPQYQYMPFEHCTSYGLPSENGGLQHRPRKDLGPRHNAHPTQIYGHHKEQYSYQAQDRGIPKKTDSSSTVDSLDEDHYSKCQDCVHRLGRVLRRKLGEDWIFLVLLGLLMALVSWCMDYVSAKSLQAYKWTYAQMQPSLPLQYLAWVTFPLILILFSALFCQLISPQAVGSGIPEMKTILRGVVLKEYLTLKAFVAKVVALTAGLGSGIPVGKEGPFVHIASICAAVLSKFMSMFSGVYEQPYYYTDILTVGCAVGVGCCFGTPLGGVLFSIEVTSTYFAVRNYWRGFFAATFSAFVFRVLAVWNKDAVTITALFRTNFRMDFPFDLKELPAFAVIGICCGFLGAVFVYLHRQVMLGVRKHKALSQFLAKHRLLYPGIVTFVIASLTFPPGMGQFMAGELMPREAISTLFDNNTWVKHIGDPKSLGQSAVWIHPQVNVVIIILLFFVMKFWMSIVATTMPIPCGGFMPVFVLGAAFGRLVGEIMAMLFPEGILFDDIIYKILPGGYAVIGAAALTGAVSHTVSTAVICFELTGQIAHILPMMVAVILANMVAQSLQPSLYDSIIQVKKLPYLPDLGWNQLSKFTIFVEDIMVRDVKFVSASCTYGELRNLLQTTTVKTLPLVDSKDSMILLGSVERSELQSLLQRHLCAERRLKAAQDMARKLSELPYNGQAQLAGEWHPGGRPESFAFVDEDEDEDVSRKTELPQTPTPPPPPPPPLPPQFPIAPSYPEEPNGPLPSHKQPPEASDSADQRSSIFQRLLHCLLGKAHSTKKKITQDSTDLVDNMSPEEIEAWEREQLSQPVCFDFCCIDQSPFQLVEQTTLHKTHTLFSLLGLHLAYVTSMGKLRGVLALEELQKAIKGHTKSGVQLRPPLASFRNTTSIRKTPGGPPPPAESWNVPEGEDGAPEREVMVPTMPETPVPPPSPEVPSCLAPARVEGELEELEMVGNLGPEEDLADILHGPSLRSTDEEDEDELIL
Large screens that a line does not name were inactive (follow-up assays come after a bar, where shown). Sampled rows, rich in hits. Any-hit rate of the full collection: about 1.3%.

CCC(C(=O)N1CCN(C(=O)c2ccco2)CC1)n1sc2ccccc2c1=O (stereo not given)	none
O=C(Nc1ccc(Cl)cc1)NC1CCCCC1Cc1ccco1 (stereo not given)	ANO1 block 100 | TMEM16A reconf 42.5% | HEK293 Ca mobil inactive | YFP-HEK293 quench inactive | ClC-1 rat inh inactive
COc1ccc(Cc2nc(C(=O)Nc3ccc(F)cc3)cs2)cc1	ANO1 block 100 | TMEM16A reconf 26.5% | HEK293 Ca mobil inactive | YFP-HEK293 quench inactive | ClC-1 rat inh inactive
COc1ccc(NC(=O)CSC(C)c2nc3ccccc3c(=O)[nH]2)cc1 (stereo not given)	none
c1ccc(CN2CCN(c3ncnc4c3[nH]c3ccccc34)CC2)cc1	ANO1 block 100 | TMEM16A reconf 19% | HEK293 Ca mobil inactive | YFP-HEK293 quench inactive | ClC-1 rat inh inactive
CCn1c(SCC(=O)Nc2nc(-c3ccccc3)cs2)nnc1-c1ccccc1O	ANO1 block 100 | TMEM16A reconf 36% | HEK293 Ca mobil inactive | YFP-HEK293 quench inactive | ClC-1 rat inh inactive
Cc1ccccc1Nc1nnc(SCc2nc3ccccc3c(=O)[nH]2)s1	none (no result: TMEM16A act, MT1-MMP act inh, DAGLB inh)
CC[C@@H]1CC=C[C@H]2[C@H]1C(=O)N(Cc1ccccc1)[C@H]2c1ccoc1	ANO1 block 100 | TMEM16A reconf 44.5% | HEK293 Ca mobil inactive | YFP-HEK293 quench inactive | ClC-1 rat inh inactive
O=C(/C=C/[C@H]1O[C@@H](n2ccc(=O)[nH]c2=O)[C@H](O)[C@@H]1O)NCc1cccnc1	none (no result: TMEM16A act, DAGLB inh, ANO1 block)
COc1ccc2cc(C(N)=O)/c(=N\NC(=O)c3ccccc3)oc2c1	none
COc1cccc(-c2cnc3c(NC(C)=O)cc(-c4ccc(S(C)(=O)=O)cc4)cn23)c1	none (no result: TMEM16A act, DAGLB inh, ANO1 block)
Cc1cc2c(c(=O)o1)C(c1cccs1)C(C#N)=C(N)O2 (stereo not given)	none
CCN(CC)S(=O)(=O)c1ccc2oc(SCC3CN=C(c4ccc(OC)cc4)S3)nc2c1 (stereo not given)	ANO1 block 100 | TMEM16A reconf 16.5% | HEK293 Ca mobil inactive | YFP-HEK293 quench inactive | ClC-1 rat inh inactive
CCCCn1c(SCc2nc3ccccc3s2)nc2cc(S(N)(=O)=O)ccc21	ANO1 block 25 | TMEM16A reconf inactive | HEK293 Ca mobil inactive | YFP-HEK293 quench inactive | ClC-1 rat inh inactive
NC(=O)CSc1nc(-c2ccccc2)nc2ccccc12	none (no result: TMEM16A act)
Cc1cccc(C)c1NC(=O)C(c1ccc(C#N)cc1)n1c(=O)c(-c2ccco2)nc2ccccc21 (stereo not given)	none (no result: TMEM16A act, DAGLB inh, ANO1 block)
COc1ccc(Cc2nc(C(=O)Nc3ccccc3)cs2)cc1	ANO1 block 100 | TMEM16A reconf 24.5% | HEK293 Ca mobil inactive | YFP-HEK293 quench inactive | ClC-1 rat inh inactive
CC(C(=O)NC1CCCc2ccccc21)N1CCN(c2ccc(F)cc2)CC1 (stereo not given)	none
Cc1ccccc1S(=O)(=O)N1C[C@H]2[C@H]3C(=O)N(c4ccccc4)C(=O)[C@H]3CC(=O)[C@H]2[C@@H]1c1ccc(Cl)cc1	none (no result: TMEM16A act, DAGLB inh, ANO1 block)
CC1CCN(c2ccc3nnc(CCC(=O)N4CCN(c5ccc(F)cc5)CC4)n3n2)CC1	none
CN(C)N=Nc1ccc(S(N)(=O)=O)cc1	none
CCCCNC(=O)C1(C)CCCCN1C(=O)c1ccc(C#N)cc1 (stereo not given)	none (no result: TMEM16A act, DAGLB inh, ANO1 block)
O=C(NCC(=O)N1CCCCCC1)c1ccc(Br)cc1	none
Nn1c(-c2cccs2)nc2sc3c(c2c1=O)CCCC3	ANO1 block 25 | TMEM16A reconf 30% | HEK293 Ca mobil inactive | YFP-HEK293 quench inactive | ClC-1 rat inh inactive
O=C(Oc1ccc(Cl)c2ccccc12)N1CCCCC1	ANO1 block 25 | TMEM16A reconf inactive | HEK293 Ca mobil inactive | YFP-HEK293 quench inactive | ClC-1 rat inh inactive
O=C(Oc1ccc2ccccc2c1Cl)N1CCCCCC1	ANO1 block 25 | TMEM16A reconf inactive | HEK293 Ca mobil inactive | YFP-HEK293 quench inactive | ClC-1 rat inh inactive
O=C(CC1C=Cc2ccccc2N1C(=O)c1ccccc1)c1ccccc1 (stereo not given)	ANO1 block 100 | TMEM16A reconf 20% | HEK293 Ca mobil inactive | YFP-HEK293 quench inactive | ClC-1 rat inh inactive
O=C(NC1CCCC1)C(C1CC1)n1c(-c2ccccn2)nc2ccccc21 (stereo not given)	none (no result: TMEM16A act, DAGLB inh, ANO1 block)
C[C@@H]1CC=C[C@H]2[C@H]1C(=O)N(Cc1ccccc1)[C@H]2c1ccoc1	none
CC(C(=O)NC1CCCc2ccccc21)N1CCN(Cc2ccc3c(c2)OCO3)CC1 (stereo not given)	ANO1 block 25 | TMEM16A reconf inactive | HEK293 Ca mobil inactive | YFP-HEK293 quench inactive | ClC-1 rat inh inactive
C[C@@H]1CN([C@H](C)CO)C(=O)c2cc(NS(=O)(=O)c3cn(C)cn3)ccc2O[C@H]1CN(C)C(=O)Nc1ccccc1	none (no result: ANO1 block)
Cc1noc(C)c1COc1cccc(C(=O)OCCOc2ccc(F)cc2)c1	ANO1 block 100 | TMEM16A reconf inactive | HEK293 Ca mobil inactive | YFP-HEK293 quench inactive | ClC-1 rat inh inactive
O=S(=O)(c1cccc2nonc12)N1CCCCCC1	none | TMEM16A reconf inactive | HEK293 Ca mobil inactive | YFP-HEK293 quench inactive | ClC-1 rat inh inactive
Fc1ccc(CSc2nc3ccccc3[nH]2)c2ccccc12	ANO1 block 100 (no result: MT1-MMP act inh) | TMEM16A reconf 32% | HEK293 Ca mobil inactive | YFP-HEK293 quench inactive | ClC-1 rat inh inactive
COc1ccc(-c2noc(CCC(=O)N3CCN(c4cc(C)ccc4C)CC3)n2)cc1	ANO1 block 100 | TMEM16A reconf inactive | HEK293 Ca mobil inactive | YFP-HEK293 quench inactive | ClC-1 rat inh inactive
CN(CCc1ccccc1)C(=O)c1ccc(NC(=O)Cc2ccc(NC(=O)C3CCCN(C(=O)c4ccccc4)C3)cc2)cc1 (stereo not given)	none (no result: TMEM16A act, ANO1 block)
O=C(CSc1nnc(-c2ccncc2)n1Cc1ccco1)Nc1nc(-c2ccccc2)cs1	ANO1 block 25 | TMEM16A reconf 30% | HEK293 Ca mobil inactive | YFP-HEK293 quench inactive | ClC-1 rat inh inactive
Cc1noc(C)c1COC(=O)c1cccc(S(=O)(=O)N2CCCCCC2)c1	ANO1 block 25 | TMEM16A reconf inactive | HEK293 Ca mobil inactive | YFP-HEK293 quench inactive | ClC-1 rat inh inactive
COC(=O)c1ccc(-c2cc3onc(-c4ccccc4)c3c(=O)n2C)cc1	ANO1 block 25 | TMEM16A reconf inactive | HEK293 Ca mobil inactive | YFP-HEK293 quench inactive | ClC-1 rat inh inactive
CC(=O)C[C@H](O)CC(=O)[C@H]1OC(=O)CCCCCCCc2ccccc21	none (no result: ANO1 block)
O=C(c1ccc(N2CCN(C(=O)c3ccccc3Br)CC2)cc1)c1cccc(F)c1	ANO1 block 100 | TMEM16A reconf 17.0% | HEK293 Ca mobil inactive | YFP-HEK293 quench inactive | ClC-1 rat inh inactive
Cc1cccc2c(SCC(N)=O)nc(-c3ccccc3)nc12	ANO1 block 100 | TMEM16A reconf inactive | HEK293 Ca mobil inactive | YFP-HEK293 quench inactive | ClC-1 rat inh inactive

Screens from PubChem.
